Reference: ChEMBL document CHEMBL1143741, “Sirtuin 2 inhibitors rescue alpha-synuclein-mediated toxicity in models of Parkinson's disease” (Science, 2007)
Activity calls are given as the source filed them. The calls are words filed in the database; no cut-off is given here.

Tests used:
[1] = biological target: T1, NAD-dependent protein deacetylase sirtuin-1 (Homo sapiens, UniProt Q96EB6); test: Inhibition of human recombinant SIRT1 using fluorescent peptide substrate by fluorescent assay
T1 sequence (Q96EB6 whole entry): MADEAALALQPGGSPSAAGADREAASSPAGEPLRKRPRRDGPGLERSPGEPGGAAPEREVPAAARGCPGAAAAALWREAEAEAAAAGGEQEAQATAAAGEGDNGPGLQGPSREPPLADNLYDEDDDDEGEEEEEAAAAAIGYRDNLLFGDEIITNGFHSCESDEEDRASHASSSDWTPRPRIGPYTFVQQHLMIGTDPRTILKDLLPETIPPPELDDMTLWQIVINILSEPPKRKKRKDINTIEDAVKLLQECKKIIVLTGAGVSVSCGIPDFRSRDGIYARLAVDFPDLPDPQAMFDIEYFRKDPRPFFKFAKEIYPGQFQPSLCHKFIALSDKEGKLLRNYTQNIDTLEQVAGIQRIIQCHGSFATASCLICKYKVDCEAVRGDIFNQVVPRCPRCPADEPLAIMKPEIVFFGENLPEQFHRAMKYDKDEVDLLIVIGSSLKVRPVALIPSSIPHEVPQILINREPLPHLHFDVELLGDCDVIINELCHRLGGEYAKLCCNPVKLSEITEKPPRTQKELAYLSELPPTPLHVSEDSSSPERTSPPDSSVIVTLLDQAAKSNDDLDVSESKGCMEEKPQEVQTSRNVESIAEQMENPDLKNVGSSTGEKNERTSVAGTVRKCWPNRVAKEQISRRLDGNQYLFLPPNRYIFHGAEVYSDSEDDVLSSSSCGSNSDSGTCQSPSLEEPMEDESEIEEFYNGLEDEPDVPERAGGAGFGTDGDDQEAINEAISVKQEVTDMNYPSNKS
Method in brief: (§1)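 Recombinant human SIRT1 or SIRT2 tested in an in vitro fluorometric deacetylation assay. Dose-response inhibition profiles were run, and IC50 was calculated from them.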

[2] = biological target: T2, NAD-dependent protein deacetylase sirtuin-2 (Homo sapiens, UniProt Q8IXJ6); test: Inhibition of human recombinant SIRT2 using fluorescent peptide substrate by fluorescent assay; method in brief: as §1
T2 sequence (Q8IXJ6 whole entry): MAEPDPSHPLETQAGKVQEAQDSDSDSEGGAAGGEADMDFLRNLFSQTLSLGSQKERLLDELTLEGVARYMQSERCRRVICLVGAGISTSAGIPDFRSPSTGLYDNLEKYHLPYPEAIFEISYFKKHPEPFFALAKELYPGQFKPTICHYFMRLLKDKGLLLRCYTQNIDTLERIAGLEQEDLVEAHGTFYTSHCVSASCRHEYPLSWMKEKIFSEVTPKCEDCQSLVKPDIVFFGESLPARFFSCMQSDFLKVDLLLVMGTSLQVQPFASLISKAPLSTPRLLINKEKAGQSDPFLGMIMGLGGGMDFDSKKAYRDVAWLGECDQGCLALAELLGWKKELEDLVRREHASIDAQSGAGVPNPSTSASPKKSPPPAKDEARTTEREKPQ

[3] = biological target: T3, NAD-dependent protein deacetylase sirtuin-3, mitochondrial (Homo sapiens, UniProt Q9NTG7); test: Inhibition of human recombinant SIRT3 using fluorescent peptide substrate by fluorescent assay
T3 sequence (Q9NTG7 whole entry): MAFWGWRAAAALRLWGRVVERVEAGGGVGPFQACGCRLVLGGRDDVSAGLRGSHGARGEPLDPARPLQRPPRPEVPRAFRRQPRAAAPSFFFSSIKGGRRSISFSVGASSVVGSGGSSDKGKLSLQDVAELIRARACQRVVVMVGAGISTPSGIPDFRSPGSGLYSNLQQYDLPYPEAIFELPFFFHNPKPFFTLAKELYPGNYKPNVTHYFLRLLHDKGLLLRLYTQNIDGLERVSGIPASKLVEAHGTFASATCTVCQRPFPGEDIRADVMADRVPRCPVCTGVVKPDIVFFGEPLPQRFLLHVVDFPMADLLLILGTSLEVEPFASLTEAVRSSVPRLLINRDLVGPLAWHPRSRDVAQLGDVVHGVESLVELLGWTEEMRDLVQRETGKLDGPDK

Drosophila = test: Protective effect against alphaSyn mediated toxicity in wild-type transgenic Drosophila expressing elav-GAL4; UAS-synWT assessed as rescue of dorsomedial neurons after drug administration for the first 20 days of adult life; assay type: functional, organism-based
Method in brief: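 Transgenic α-Syn flies were fed compound at 250, 500 or 1000 μM, or DMSO, for the first 20 days of adult life. TH-positive dopamine neurons in the dorsomedial cluster were then assessed in 20-day-old flies. Significance was set at P < 0.01.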

Midbrain = test: Protection of dopaminergic cell death in rat embryo midbrain transduced with lentivirus encoding alphaSyn-A53T mutant assessed as tyrosine hydroxylase positive cells; assay type: functional, tissue-based
Method in brief: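 Primary midbrain cultures transduced with α-SynA53T lentivirus (multiplicity of infection = 5) in the presence of vehicle (DMSO) or increasing compound concentrations. Untransduced DMSO-treated (0.2%, v/v) cells served as control. Stained for MAP2 and TH; viability = percentage of MAP2-positive cells also TH-positive. Means ± SEM, N > 3; one-way ANOVA with Dunnett's post hoc test versus α-SynA53T alone.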

Row | Compound | IC50 [1] [µM] | IC50 [2] [µM] | IC50 [3] [µM] | Activity (Drosophila) | Activity (Midbrain)
1 | N#C/C(=C\c1ccc(-c2cccc(Cl)c2Cl)o1)C(=O)Nc1cccc2cccnc12 | > 50 | > 50 | > 50 | – | –
2 | N#C/C(=C\c1ccc(-c2cc(Cl)ccc2Cl)o1)C(=O)Nc1cccc2ncccc12 | > 50 | – | – | Dose-dependent effect | Active
3 | O=C(c1ccc(Cl)cc1)N1CCN(c2ccc([N+](=O)[O-])c3ncccc23)CC1 | > 50 | 35 | > 50 | – | Active
4 | N#C/C(=C\c1ccc(-c2cc(Cl)ccc2Cl)o1)C(=O)Nc1cccc2cccnc12 | – | > 50 | > 5 | – | –

The next lines start with results.

Row | IC50 [1] [µM] | IC50 [2] [µM] | IC50 [3] [µM] | Compound | Activity (Drosophila) | Activity (Midbrain)
5 | – | > 50 | > 50 | N#C/C(=C\c1ccc(-c2ccccc2Cl)o1)C(=O)Nc1cccc2cccnc12 | – | –
6 | > 50 | > 50 | > 50 | N#C/C(=C\c1ccc(-c2cccc(C(F)(F)F)c2)o1)C(=O)Nc1cccc2cccnc12 | – | –
7 | > 50 | 6 | > 50 | N#C/C(=C\c1ccc(-c2cccc(C(F)(F)F)c2)o1)C(=O)Nc1cccc2ncccc12 | – | –
8 | > 50 | > 10 | > 50 | N#C/C(=C\c1ccc(-c2cccc(Cl)c2Cl)o1)C(=O)Nc1cccc2ncccc12 | – | –
9 | – | 5.5 | > 50 | N#C/C(=C\c1ccc(-c2ccccc2Cl)o1)C(=O)Nc1cccc2ncccc12 | – | –
